Where “and” joins values, the source holds several entries; their conditions need not be identical. Identical values can stand only once. Calls of active or inactive are those of the source.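 How the source made its calls: active means compounds lowering growth signal whose fitted half-effect dose is at most twice their top tested dose; inconclusive means flat fit with moderate inhibition, or poor curve fit; inactive means the rest.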
Columns and labels:
[1] = test system: C. albicans CaCi-2 growth, Alamar Blue fluorescence, 48 h; assay: C. albicans CaCi-2 growth inhibitors, compound alone – CaCi-2 strain, dry powder, plate reader, set 3, dose response (AID 623981)
Procedure, shortened: (§1)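 system = C. albicans CaCi-2, fluconazole-resistant | quantity = inoculum A600 0.00015 | medium = MOPS-buffered RPMI 1640 plus uridine, glucose, Pen/Strep | timing = 48 h at 37 °C, humidified, plus 2 h stain | technique = Alamar Blue fluorescence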

[2] = as above; details: C. albicans CaCi-2 growth, Alamar Blue fluorescence, 48 h; at 3 µM (top of the series)
Procedure, shortened: as §1

| Compound | AC50 [1] | activity change, negative = inhibition [2] |
| --- | --- | --- |
| CC1/C=C/C=C\C=C\C=C\C=C\C=C\C=C\C(O[C@H]2OC(C)C(O)C(N)C2O)CC2OC(O)(CC(O)CC(O)C(O)CCC(O)CC(O)CC(=O)OC(C)C(C)C1O)CC(O)C2C(=O)O (stereo partly drawn) | 92.3 nM |  |
| CCOC(=O)N1C(=O)C2(CCCCC2)N(c2ccc(C#N)cc2)C1=S | 307 nM |  |
| CCOC(=O)N1C(=O)C2(CCCCC2)N(c2ccc(F)cc2)C1=S | 150 nM |  |
| CCOC(=O)N1C(=O)C2(CCCCC2)N(c2ccccc2)C1=S | 697 nM |  |
| CCOC(=O)N1C(=O)C2(CCCCC2)N(c2cccc(C)c2)C1=S | 1260 nM |  |
| CCOC(=O)N1C(=O)C2(CCCCC2)N(c2ccc(Cl)cc2)C1=S | 221 nM |  |
| CCOC(=O)N1C(=O)C2(CCCCC2)N(c2ccc(C)cc2)C1=S | 2740 nM and 3070 nM |  |
| C/C=C/[C@@H]1[C@H]2C[C@@H](C)CC[C@@H]2C(C)=C[C@H]1C(=O)c1c(O)c(-c2ccc(O)cc2)c[nH]c1=O |  | 47.9% (inactive) |

Source: PubChem BioAssay AID623981 (Broad Institute, 2012)
